The source of these data is ChEMBL document CHEMBL4190192, “Interaction of 7-Alkoxycoumarins with the Aryl Hydrocarbon Receptor” (J Nat Prod, 2017).

Type in all cases: cell-based
In data set [1] the target is T1, Aryl hydrocarbon receptor (Homo sapiens, UniProt P35869).
T1 sequence (P35869 whole entry): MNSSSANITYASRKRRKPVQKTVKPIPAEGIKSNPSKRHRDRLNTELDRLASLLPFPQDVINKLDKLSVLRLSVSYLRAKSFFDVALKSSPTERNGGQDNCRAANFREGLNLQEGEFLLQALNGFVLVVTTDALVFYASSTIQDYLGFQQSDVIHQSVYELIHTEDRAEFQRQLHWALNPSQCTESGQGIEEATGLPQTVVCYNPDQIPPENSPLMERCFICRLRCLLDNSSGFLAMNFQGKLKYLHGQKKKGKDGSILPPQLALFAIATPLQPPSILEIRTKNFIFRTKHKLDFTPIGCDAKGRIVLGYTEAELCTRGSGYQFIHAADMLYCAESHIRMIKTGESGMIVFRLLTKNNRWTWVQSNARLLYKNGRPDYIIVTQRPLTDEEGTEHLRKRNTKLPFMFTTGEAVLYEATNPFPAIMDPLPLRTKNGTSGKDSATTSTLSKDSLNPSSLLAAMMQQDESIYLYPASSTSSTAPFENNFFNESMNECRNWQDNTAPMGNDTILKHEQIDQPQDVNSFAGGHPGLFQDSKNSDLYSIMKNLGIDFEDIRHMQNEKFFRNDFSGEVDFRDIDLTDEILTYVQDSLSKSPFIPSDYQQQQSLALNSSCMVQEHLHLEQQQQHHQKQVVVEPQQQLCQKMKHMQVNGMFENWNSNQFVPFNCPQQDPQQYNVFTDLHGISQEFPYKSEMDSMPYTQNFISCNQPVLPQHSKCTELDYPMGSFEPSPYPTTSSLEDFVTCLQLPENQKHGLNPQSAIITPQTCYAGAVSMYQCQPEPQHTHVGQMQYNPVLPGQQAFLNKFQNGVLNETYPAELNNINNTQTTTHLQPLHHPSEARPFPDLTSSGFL
The data set is described as follows: Agonist activity at AhR (unknown origin) expressed in mouse H1L1.1c2 cells at 100 uM after 8 to 10 hrs by luciferase reporter gene assay. A general note: Reporter assays use an easily measured gene product as a stand-in for the process of interest.

The target in data set [2] is T1, Aryl hydrocarbon receptor. Nature of the data set: Antagonist activity at AhR (unknown origin) expressed in mouse H1L1.1c2 cells assessed as inhibition of FICZ-induced AhR activation at 1 to 100 uM after 8 to 10 hrs by luciferase reporter gene assay.
Data set [3] deals with T1, Aryl hydrocarbon receptor. The data set is described as follows: Agonist activity at AhR (unknown origin) expressed in mouse H1L1.1c2 cells at 1 to 100 uM after 8 to 10 hrs by luciferase reporter gene assay. An outline of the steps: (§1)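 AhR luciferase reporter cells were grown and treated with compounds at three concentrations (1, 10 and 100 μM). The reference ligand FICZ was run at 1 μM. The read-out was luciferase activity. Data are given as mean ± SD, with significance at P < 0.05, < 0.01 and < 0.001.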

Data set [4] deals with T1, Aryl hydrocarbon receptor. The data set is described as follows: Agonist activity at AhR (unknown origin) expressed in mouse H1L1.1c2 cells after 8 to 10 hrs by luciferase reporter gene assay. The essentials: as §1

As to `C/C=C/COc1ccc2ccc(=O)oc2c1` [(E)-7-(2-BUTENYLOXY)COUMARIN], in data set [1], the result was Active. Besides, the “inhibition (INH)” value in data set [2] is recorded as “Not Active”.

Turning to `CCC#CCOc1ccc2ccc(=O)oc2c1` [7-(2-PENTYNYLOXY)COUMARIN], the result in data set [1] was Active. Further, the “inhibition (INH)” value in data set [2] is recorded as “Not Active”.

On to `CC(C)=CCC/C(C)=C/COc1ccc2ccc(=O)oc2c1`, for which, in data set [3], the Activity result is “Not Active”. Moreover, in data set [2], the “inhibition (INH)” value is “Not Active”.

Consider `O=c1ccc2ccc(O)cc2o1` [UMBELLIFERONE], for which, in data set [3], the Activity entry is recorded as “Not Active”. Further, in data set [2], the “inhibition (INH)” value is on record as “Not Active”.

For the molecule `COc1cc(/C=C/C(=O)O)ccc1OC/C=C(\C)CCC=C(C)C`, the Activity entry in data set [3] is “Not Active”. Further, the “inhibition (INH)” value in data set [2] is given as “Not Active”.

Regarding `CC(C)(C)COc1ccc2ccc(=O)oc2c1`, in data set [1], the result was Active. Besides, the “inhibition (INH)” value in data set [2] was “Not Active”.

For the molecule `COc1cc(/C=C/C(=O)O)ccc1OCC=C(C)C` [BOROPINIC ACID], the Activity result in data set [4] was “Dose-dependent effect”. In addition, the “inhibition (INH)” value in data set [2] was “Not Active”.

On to `C=CCOc1ccc2ccc(=O)oc2c1` [7-ALLYLOXYCOUMARIN], for which the Activity entry in data set [3] is given as “Not Active”. In data set [2], the “inhibition (INH)” value was “Not Active”.

In the case of `CCCOc1ccc2ccc(=O)oc2c1` [7-PROPOXYCOUMARIN], the Activity entry in data set [3] is listed as “Not Active”. In data set [2], the “inhibition (INH)” value was “Active”.

Consider `CC(C)=CCOc1ccc2ccc(=O)oc2c1` [7-PRENYLOXYCOUMARIN], for which the Activity entry in data set [4] was “Dose-dependent effect”. In addition, the “inhibition (INH)” value in data set [2] is on record as “Not Active”.

Take `COc1ccc2ccc(=O)oc2c1` [HERNIARIN]: the Activity result in data set [3] is listed as “Not Active”. For the same molecule, the “inhibition (INH)” value in data set [2] was “Not Active”.

On to `CC(C)CCOc1ccc2ccc(=O)oc2c1`, for which the Activity entry in data set [3] is listed as “Not Active”. Moreover, the “inhibition (INH)” value in data set [2] is given as “Not Active”.

For `CCOc1ccc2ccc(=O)oc2c1` [ETHOXYCOUMARIN], the Activity result in data set [3] is listed as “Not Active”. Further, the “inhibition (INH)” value in data set [2] was “Not Active”.
